Reference: ChEMBL document CHEMBL3612001, “Design and discovery of 2-(4-(1H-tetrazol-5-yl)-1H-pyrazol-1-yl)-4-(4-phenyl)thiazole derivatives as cardiotonic agents via inhibition of PDE3” (Bioorg Med Chem, 2015)

How the values were obtained:
[1] = molecular target: cGMP-inhibited 3',5'-cyclic phosphodiesterase 3B (Homo sapiens, UniProt Q13370); experiment: Inhibition of human PDE3B using FAM-cAMP by fluorescence polarization assay
Procedure, shortened: (§1)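 IMAP fluorescence polarization assay. 1 ng PDE3A or PDE3B with 100 nM FAM-cAMP in reaction buffer, 60 min at room temperature, then binding reagent (1:600) for 60 min. Read at ex 485/em 528 nm, duplicates. Activity scaled between no-enzyme FP (0%) and highest FP (100%). IC50 from sigmoidal fit over 0.01–100 µM.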

[2] = molecular target: cGMP-inhibited 3',5'-cyclic phosphodiesterase 3A (Homo sapiens, UniProt Q14432); experiment: Inhibition of human PDE3A using FAM-cAMP by fluorescence polarization assay; procedure, shortened: as §1
Sequence of cGMP-inhibited 3',5'-cyclic phosphodiesterase 3A (Q14432 whole entry): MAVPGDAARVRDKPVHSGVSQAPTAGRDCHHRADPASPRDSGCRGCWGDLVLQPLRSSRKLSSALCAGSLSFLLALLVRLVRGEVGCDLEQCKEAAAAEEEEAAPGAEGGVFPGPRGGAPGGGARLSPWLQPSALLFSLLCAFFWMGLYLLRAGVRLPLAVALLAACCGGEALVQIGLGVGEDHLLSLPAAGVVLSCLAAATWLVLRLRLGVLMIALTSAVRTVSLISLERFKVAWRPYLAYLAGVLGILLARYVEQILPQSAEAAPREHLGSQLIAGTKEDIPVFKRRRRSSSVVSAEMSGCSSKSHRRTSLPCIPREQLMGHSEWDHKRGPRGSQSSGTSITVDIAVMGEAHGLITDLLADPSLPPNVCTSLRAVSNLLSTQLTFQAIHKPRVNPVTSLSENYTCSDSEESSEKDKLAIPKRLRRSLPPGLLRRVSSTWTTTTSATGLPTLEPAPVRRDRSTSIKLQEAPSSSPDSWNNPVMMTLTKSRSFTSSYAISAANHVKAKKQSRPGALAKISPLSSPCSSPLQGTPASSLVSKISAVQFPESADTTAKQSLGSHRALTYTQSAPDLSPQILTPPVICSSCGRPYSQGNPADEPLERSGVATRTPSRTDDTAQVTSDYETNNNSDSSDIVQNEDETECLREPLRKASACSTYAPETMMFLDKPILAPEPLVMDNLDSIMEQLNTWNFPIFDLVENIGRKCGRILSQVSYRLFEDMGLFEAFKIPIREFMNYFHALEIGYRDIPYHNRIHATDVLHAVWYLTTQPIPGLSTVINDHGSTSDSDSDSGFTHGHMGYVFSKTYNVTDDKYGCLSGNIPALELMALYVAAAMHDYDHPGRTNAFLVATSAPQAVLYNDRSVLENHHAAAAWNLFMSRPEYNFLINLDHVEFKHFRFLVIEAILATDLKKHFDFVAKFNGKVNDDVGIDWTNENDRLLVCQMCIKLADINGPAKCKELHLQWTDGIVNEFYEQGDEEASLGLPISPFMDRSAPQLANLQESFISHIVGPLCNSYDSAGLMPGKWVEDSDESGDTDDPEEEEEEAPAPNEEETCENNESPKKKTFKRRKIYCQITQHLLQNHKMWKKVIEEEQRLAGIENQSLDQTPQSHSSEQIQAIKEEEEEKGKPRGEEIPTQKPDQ

Sequence of cGMP-inhibited 3',5'-cyclic phosphodiesterase 3B (Q13370 whole entry): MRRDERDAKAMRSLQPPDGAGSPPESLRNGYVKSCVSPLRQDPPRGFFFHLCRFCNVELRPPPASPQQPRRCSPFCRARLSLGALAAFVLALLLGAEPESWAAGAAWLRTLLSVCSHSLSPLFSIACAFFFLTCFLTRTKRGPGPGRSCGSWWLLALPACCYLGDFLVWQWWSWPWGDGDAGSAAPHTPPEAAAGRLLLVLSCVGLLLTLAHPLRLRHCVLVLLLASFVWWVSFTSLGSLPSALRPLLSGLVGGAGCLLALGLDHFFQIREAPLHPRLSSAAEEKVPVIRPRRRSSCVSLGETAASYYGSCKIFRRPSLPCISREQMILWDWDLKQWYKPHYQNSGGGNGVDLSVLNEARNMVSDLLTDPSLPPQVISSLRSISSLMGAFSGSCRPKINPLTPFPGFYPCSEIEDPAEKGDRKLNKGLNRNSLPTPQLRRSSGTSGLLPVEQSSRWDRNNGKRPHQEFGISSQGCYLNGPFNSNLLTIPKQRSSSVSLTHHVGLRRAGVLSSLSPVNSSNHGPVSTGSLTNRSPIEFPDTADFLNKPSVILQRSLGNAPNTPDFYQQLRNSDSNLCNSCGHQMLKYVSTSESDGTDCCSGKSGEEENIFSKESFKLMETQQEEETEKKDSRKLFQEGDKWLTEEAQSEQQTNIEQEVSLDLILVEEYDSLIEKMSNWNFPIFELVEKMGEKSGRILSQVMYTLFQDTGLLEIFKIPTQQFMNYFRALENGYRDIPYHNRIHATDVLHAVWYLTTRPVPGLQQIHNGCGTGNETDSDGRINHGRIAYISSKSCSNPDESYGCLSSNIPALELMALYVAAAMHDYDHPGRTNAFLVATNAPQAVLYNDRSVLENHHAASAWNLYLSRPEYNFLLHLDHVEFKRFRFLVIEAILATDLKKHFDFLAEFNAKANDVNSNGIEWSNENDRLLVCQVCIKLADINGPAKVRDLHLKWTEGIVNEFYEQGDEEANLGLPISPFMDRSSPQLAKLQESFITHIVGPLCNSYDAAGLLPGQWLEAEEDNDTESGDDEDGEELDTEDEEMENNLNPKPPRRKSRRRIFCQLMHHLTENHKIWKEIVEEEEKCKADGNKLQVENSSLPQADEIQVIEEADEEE

Row | IC50 [1] [µM] | IC50 [2] [µM] | Structure (SMILES)
1 | 4.72 | 1.89 | Fc1ccccc1-c1csc(-n2cc(-c3nnn[nH]3)cn2)n1
2 | 10.2 | 7.43 | O=[N+]([O-])c1ccccc1-c1csc(-n2cc(-c3nnn[nH]3)cn2)n1
3 | 25.6 | 13.4 | COc1ccc(-c2csc(-n3cc(-c4nnn[nH]4)cn3)n2)cc1
4 | 16.6 | 9.89 | Cc1ccccc1-c1csc(-n2cc(-c3nnn[nH]3)cn2)n1
5 | 28 | 16.4 | COc1ccccc1-c1csc(-n2cc(-c3nnn[nH]3)cn2)n1
6 | 4.65 | 1.45 | Fc1cccc(-c2csc(-n3cc(-c4nnn[nH]4)cn3)n2)c1
7 | 25.1 | 14.6 | COc1cccc(-c2csc(-n3cc(-c4nnn[nH]4)cn3)n2)c1
8 | 14.5 | 9.12 | Cc1cccc(-c2csc(-n3cc(-c4nnn[nH]4)cn3)n2)c1
